{
  "source": "ChEMBL document CHEMBL1275500",
  "about": "“Characterization of the new metallo-beta-lactamase VIM-13 and its integron-borne gene from a Pseudomonas aeruginosa clinical isolate in Spain” (Antimicrob Agents Chemother, 2008)",
  "format_in_all_cases": "functional",
  "key": {"[1]": {"system": "Escherichia coli", "experiment": "Antimicrobial activity against Escherichia coli XL1-Blue harboring pUCP carrying VIM-1 gene by Etest method in presence of Tazobactam", "summary_of_the_method": "(§1)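 Etest MICs of piperacillin, piperacillin-tazobactam, ceftazidime, cefepime, cefotaxime, aztreonam, imipenem and meropenem, run per manufacturer's recommendations. Strains were E. coli XL1-Blue or P. aeruginosa PAO1 carrying pUCP24-derived plasmids with blaVIM-1 or blaVIM-13 (cloned by EcoRI) inserted in the lacZ-promoter orientation. E. coli transformants were selected on 10 μg/ml gentamicin MacConkey agar; PAO1 electroporants were selected on 50 μg/ml gentamicin LB agar.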"}, "[2]": {"system": "Pseudomonas aeruginosa", "experiment": "Antimicrobial activity against Pseudomonas aeruginosa PAO1 harboring pUCP carrying VIM-1 gene by Etest method", "summary_of_the_method": "as §1"}, "[3]": {"system": "Escherichia coli", "experiment": "Antimicrobial activity against Escherichia coli XL1-Blue by Etest method"}, "[4]": {"system": "Pseudomonas aeruginosa", "experiment": "Antimicrobial activity against Pseudomonas aeruginosa PAO1 by Etest method in presence of Tazobactam", "summary_of_the_method": "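Etest MICs of piperacillin-tazobactam for P. aeruginosa PAO1 electroporated with pUCP24 carrying cloned blaVIM-1 or blaVIM-13, with the insert in lacZ promoter orientation. Transformants were selected on 50 μg/ml gentamicin LB agar. Testing followed the manufacturer's recommendations, with CLSI breakpoints.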"}, "[5]": {"system": "Pseudomonas aeruginosa", "experiment": "Antimicrobial activity against Pseudomonas aeruginosa PAO1 harboring pUCP carrying VIM-1 gene by Etest method in presence of Tazobactam"}, "[6]": {"system": "Pseudomonas aeruginosa", "experiment": "Antimicrobial activity against Pseudomonas aeruginosa PAO1 harboring pUCP carrying VIM-13 gene by Etest method", "summary_of_the_method": "as §1"}, "[7]": {"system": "Pseudomonas aeruginosa", "experiment": "Antimicrobial activity against Pseudomonas aeruginosa PAO1 harboring pUCP carrying VIM-13 gene by Etest method in presence of Tazobactam"}, "[8]": {"system": "Pseudomonas aeruginosa", "experiment": "Antimicrobial activity against Pseudomonas aeruginosa PAO1 by Etest method"}, "[9]": {"system": "Escherichia coli", "experiment": "Antimicrobial activity against Escherichia coli XL1-Blue harboring pUCP carrying VIM-1 gene by Etest method", "summary_of_the_method": "as §1"}, "[10]": {"system": "Pseudomonas aeruginosa", "experiment": "Antimicrobial activity against Pseudomonas aeruginosa isolate PA-SL2 harboring blaVIM-13 gene by Etest method in presence of Tazobactam"}, "[11]": {"system": "Pseudomonas aeruginosa", "experiment": "Antimicrobial activity against Pseudomonas aeruginosa isolate PA-SD2 harboring blaVIM-1 gene by Etest method in presence of Tazobactam"}, "[12]": {"system": "Escherichia coli", "experiment": "Antimicrobial activity against Escherichia coli XL1-Blue harboring pUCP carrying VIM-13 gene by Etest method", "summary_of_the_method": "as §1"}, "[13]": {"system": "Pseudomonas aeruginosa", "experiment": "Antimicrobial activity against Pseudomonas aeruginosa isolate PA-SL2 harboring blaVIM-13 gene by Etest method"}, "[14]": {"system": "Pseudomonas aeruginosa", "experiment": "Antimicrobial activity against Pseudomonas aeruginosa isolate PA-SD2 harboring blaVIM-1 gene by Etest method"}, "[15]": {"system": "Escherichia coli", "experiment": "Antimicrobial activity against Escherichia coli XL1-Blue harboring pUCP carrying VIM-13 gene by Etest method in presence of Tazobactam", "summary_of_the_method": "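blaVIM-13 was PCR-amplified, passed through pGEM-T, and moved as an EcoRI fragment into pUCP24, with the insert oriented with the lacZ promoter (checked by PCR and sequencing). It was transformed into CaCl2-competent E. coli XL1-Blue and selected on MacConkey agar with 10 μg/ml gentamicin. Piperacillin-tazobactam MIC was read by Etest strip.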"}, "[16]": {"system": "Escherichia coli", "experiment": "Antimicrobial activity against Escherichia coli XL1-Blue by Etest method in presence of Tazobactam"}},
  "data": [
    {"smiles": "CCN1CCN(C(=O)N[C@@H](C(=O)N[C@@H]2C(=O)N3[C@@H]2SC(C)(C)[C@@H]3C(=O)O)c2ccccc2)C(=O)C1=O", "note": "[PIPERACILLIN]", "values": [
      {"measurement": "MIC", "setting": "[1]", "result": 6, "unit": "µg/mL"},
      {"measurement": "MIC", "setting": "[2]", "result": 64, "unit": "µg/mL"},
      {"measurement": "MIC", "setting": "[3]", "result": 1.5, "unit": "µg/mL"},
      {"measurement": "MIC", "setting": "[4]", "result": 3, "unit": "µg/mL"},
      {"measurement": "MIC", "setting": "[5]", "result": 48, "unit": "µg/mL"},
      {"measurement": "MIC", "setting": "[6]", "result": 192, "unit": "µg/mL"},
      {"measurement": "MIC", "setting": "[7]", "result": 192, "unit": "µg/mL"},
      {"measurement": "MIC", "setting": "[8]", "result": 3, "unit": "µg/mL"},
      {"measurement": "MIC", "setting": "[9]", "result": 6, "unit": "µg/mL"},
      {"measurement": "MIC", "setting": "[10]", "result": "> 256", "unit": "µg/mL"},
      {"measurement": "MIC", "setting": "[11]", "result": "> 256", "unit": "µg/mL"},
      {"measurement": "MIC", "setting": "[12]", "result": 8, "unit": "µg/mL"},
      {"measurement": "MIC", "setting": "[13]", "result": "> 256", "unit": "µg/mL"},
      {"measurement": "MIC", "setting": "[14]", "result": "> 256", "unit": "µg/mL"},
      {"measurement": "MIC", "setting": "[15]", "result": 8, "unit": "µg/mL"},
      {"measurement": "MIC", "setting": "[16]", "result": 1, "unit": "µg/mL"}
    ]}
  ]
}
